Results reported in ChEMBL document CHEMBL2086239, “Synthesis and biological evaluation of combretastatin-amidobenzothiazole conjugates as potential anticancer agents” (Eur J Med Chem, 2012).
Calls of active or inactive are those of the source. The rule behind the calls is not given here.

Tests used:
Assay type in all cases: functional
[1] = tested on: COLO 205; test: Cytotoxicity against human COLO205 cells after 48 hrs assessed as inhibition of cell growth at 10 uM after 48 hrs by SRB assay relative to control; details: COLO 205, 48 h, read-out: GI
Procedure, shortened: (§1)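 SRB protein assay in DMEM with 10% FBS at 37 °C, 5% CO2, 100% relative humidity. Cells seeded in 96-well plates, incubated 24 h, then exposed to drug at 10 µM for 48 h and processed per standard protocol. Absorbance read at 560 nm; growth percentage calculated for test wells relative to control wells.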

[2] = tested on: THP-1; test: Cytotoxicity against human THP1 cells after 48 hrs assessed as inhibition of cell growth at 10 uM after 48 hrs by SRB assay relative to control; details: THP-1, 48 h, read-out: GI; procedure, shortened: as §1
[3] = tested on: IMR-32; test: Cytotoxicity against human IMR32 cells after 48 hrs assessed as inhibition of cell growth at 10 uM after 48 hrs by SRB assay relative to control; details: IMR-32, 48 h, read-out: GI; procedure, shortened: as §1
[4] = tested on: CCRF-CEM; test: Growth inhibition of human CCRF-CEM cells after 48 hrs by SRB assay
Procedure, shortened: (§2)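 NCI 60-cell-line screen: after preliminary screening, tested at five dose concentrations on 59 human tumour lines covering leukemia, lung, colon, CNS, melanoma, ovarian, renal, prostate and breast.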

[5] = tested on: RPMI-8226; test: Growth inhibition of human RPMI8226 cells after 48 hrs by SRB assay; details: RPMI-8226, 48 h; procedure, shortened: as §2
[6] = tested on: SR; test: Growth inhibition of human SR cells after 48 hrs by SRB assay
Procedure, shortened: (§3)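 NCI 60-cell-line panel, five-dose testing after preliminary screen; sulforhodamine B protein assay in DMEM with 10% FBS, 37 °C, 5% CO2, 100% humidity. Cells seeded and incubated 24 h before compound addition, then exposed 48 h. Absorbance read at 560 nm; growth percentage relative to control wells; GI50 taken as concentration giving 50% growth inhibition.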

[7] = tested on: A549; test: Growth inhibition of human A549 cells after 48 hrs by SRB assay; details: A549, 48 h; procedure, shortened: as §2
[8] = tested on: EKVX; test: Growth inhibition of human EKVX cells after 48 hrs by SRB assay; procedure, shortened: as §2
[9] = tested on: HOP-62; test: Growth inhibition of human HOP62 cells after 48 hrs by SRB assay; details: HOP-62, 48 h; procedure, shortened: as §2
[10] = tested on: HOP-92; test: Growth inhibition of human HOP92 cells after 48 hrs by SRB assay; details: HOP-92, 48 h; procedure, shortened: as §2
[11] = tested on: NCI-H226; test: Growth inhibition of human NCI-H226 cells after 48 hrs by SRB assay; details: NCI-H226, 48 h; procedure, shortened: as §2
[12] = tested on: NCI-H322M; test: Growth inhibition of human NCI-H322M cells after 48 hrs by SRB assay; procedure, shortened: as §2
[13] = tested on: COLO 205; test: Growth inhibition of human COLO205 cells after 48 hrs by SRB assay; details: COLO 205, 48 h; procedure, shortened: as §2
[14] = tested on: HCC 2998; test: Growth inhibition of human HCC2998 cells after 48 hrs by SRB assay; procedure, shortened: as §2
[15] = tested on: HT-29; test: Growth inhibition of human HT-29 cells after 48 hrs by SRB assay; procedure, shortened: as §2
[16] = tested on: KM12; test: Growth inhibition of human KM12 cells after 48 hrs by SRB assay; details: KM12, 48 h; procedure, shortened: as §2
[17] = tested on: SF-268; test: Growth inhibition of human SF268 cells after 48 hrs by SRB assay; details: SF-268, 48 h; procedure, shortened: as §2
[18] = tested on: SF-295; test: Growth inhibition of human SF295 cells after 48 hrs by SRB assay; details: SF-295, 48 h; procedure, shortened: as §3
[19] = tested on: SF-539; test: Growth inhibition of human SF539 cells after 48 hrs by SRB assay; details: SF-539, 48 h; procedure, shortened: as §3
[20] = tested on: SNB-19; test: Growth inhibition of human SNB19 cells after 48 hrs by SRB assay; procedure, shortened: as §3
[21] = tested on: U-251; test: Growth inhibition of human U251cells after 48 hrs by SRB assay; details: U-251, 48 h; procedure, shortened: as §3
[22] = tested on: M14; test: Growth inhibition of human M14 cells after 48 hrs by SRB assay; details: M14, 48 h; procedure, shortened: as §2
[23] = tested on: MDA-MB-435; test: Growth inhibition of human MDA-MB-435 cells after 48 hrs by SRB assay; details: MDA-MB-435, 48 h; procedure, shortened: as §2
[24] = tested on: SK-MEL-28; test: Growth inhibition of human SK-MEL-28 cells after 48 hrs by SRB assay; procedure, shortened: as §3
[25] = tested on: UACC-257; test: Growth inhibition of human UACC257 cells after 48 hrs by SRB assay; procedure, shortened: as §3
[26] = tested on: UACC-62; test: Growth inhibition of human UACC62 cells after 48 hrs by SRB assay; details: UACC-62, 48 h; procedure, shortened: as §3
[27] = tested on: IGROV-1; test: Growth inhibition of human IGROV1 cells after 48 hrs by SRB assay; details: IGROV-1, 48 h; procedure, shortened: as §2
[28] = tested on: OVCAR-4; test: Growth inhibition of human OVCAR4 cells after 48 hrs by SRB assay; details: OVCAR-4, 48 h; procedure, shortened: as §2
[29] = tested on: SK-OV-3; test: Growth inhibition of human SKOV3 cells after 48 hrs by SRB assay; details: SK-OV-3, 48 h; procedure, shortened: as §3
[30] = tested on: ACHN; test: Growth inhibition of human ACHN cells after 48 hrs by SRB assay; procedure, shortened: as §2
[31] = tested on: CAKI-1; test: Growth inhibition of human Caki1 cells after 48 hrs by SRB assay; details: CAKI-1, 48 h; procedure, shortened: as §2
[32] = tested on: RXF 393; test: Growth inhibition of human RXF393 cells after 48 hrs by SRB assay; details: RXF 393, 48 h; procedure, shortened: as §2
[33] = tested on: SN12C; test: Growth inhibition of human SN12C cells after 48 hrs by SRB assay; procedure, shortened: as §3
[34] = tested on: TK-10; test: Growth inhibition of human TK10 cells after 48 hrs by SRB assay; details: TK-10, 48 h; procedure, shortened: as §3
[35] = tested on: UO-31; test: Growth inhibition of human UO31 cells after 48 hrs by SRB assay; details: UO-31, 48 h; procedure, shortened: as §3
[36] = tested on: PC-3; test: Growth inhibition of human PC3 cells after 48 hrs by SRB assay; details: PC-3, 48 h; procedure, shortened: as §2
[37] = tested on: DU-145; test: Growth inhibition of human DU145 cells after 48 hrs by SRB assay; details: DU-145, 48 h; procedure, shortened: as §2
[38] = tested on: BT-549; test: Growth inhibition of human BT549 cells after 48 hrs by SRB assay; details: BT-549, 48 h; procedure, shortened: as §2
[39] = tested on: T47D; test: Growth inhibition of human T47D cells after 48 hrs by SRB assay; procedure, shortened: as §3
[40] = tested on: MDA-MB-468; test: Growth inhibition of human MDA-MB-468 cells after 48 hrs by SRB assay; details: MDA-MB-468, 48 h; procedure, shortened: as §2
[41] = tested on: MCF7; test: Cell cycle arrest in human MCF7 cells assessed as accumulation at G1 phase at 4 uM after 24 hrs by FACS analysis (reference value: 58.33%)
[42] = tested on: MCF7; test: Cell cycle arrest in human MCF7 cells assessed as accumulation at S phase at 4 uM after 24 hrs by FACS analysis (reference value: 6.79%)
[43] = tested on: MCF7; test: Cell cycle arrest in human MCF7 cells assessed as accumulation at G2/M phase at 4 uM after 24 hrs by FACS analysis (reference value: 34.88%)

SMILES: COc1ccc(/C=C\c2cc(OC)c(OC)c(OC)c2)cc1OCC(=O)Nc1nc2ccc(F)cc2s1
- inhibition of growth at 10 µM [1]: 50%
- inhibition of growth at 10 µM [2]: 54%
- inhibition of growth at 10 µM [3]: 77%
- GI50 [4]: 3.7 µM
- GI50 [5]: 6.36 µM
- GI50 [6]: 2.19 µM
- GI50 [7]: 5.99 µM
- GI50 [8]: 5.72 µM
- GI50 [9]: 5.7 µM
- GI50 [10]: 5.73 µM
- GI50 [11]: 5.6 µM
- GI50 [12]: inactive
- GI50 [13]: 7.78 µM
- GI50 [14]: inactive
- GI50 ([15]; HT-29, 48 h): 9.63 µM
- GI50 [16]: 4.78 µM
- GI50 [17]: 7.23 µM
- GI50 [18]: 4.29 µM
- GI50 [19]: 4.51 µM
- GI50 [20]: inactive
- GI50 [21]: 4.33 µM
- GI50 [22]: 6.82 µM
- GI50 [23]: 0.33 µM
- GI50 [24]: inactive
- GI50 ([25]; UACC-257, 48 h): 8.69 µM
- GI50 [26]: 4.05 µM
- GI50 [27]: 4.17 µM
- GI50 [28]: 7.3 µM
- GI50 [29]: 8 µM
- GI50 [30]: 3.33 µM
- GI50 [31]: 2.78 µM
- GI50 [32]: 6.29 µM
- GI50 [33]: 4.61 µM
- GI50 [34]: 9.89 µM
- GI50 [35]: 2.56 µM
- GI50 [36]: 6.74 µM
- GI50 [37]: 8.97 µM
- GI50 [38]: 16.7 µM
- GI50 [39]: 3.39 µM
- GI50 [40]: 3.68 µM
- Activity [41]: 44.28%
- Activity [42]: 13.64%
- Activity [43]: 42.08%

SMILES: COc1ccc(/C=C\c2cc(OC)c(OC)c(OC)c2)cc1OCC(=O)Nc1nc2ccc(OC(F)(F)F)cc2s1
- inhibition of growth at 10 µM [1]: 41%
- inhibition of growth at 10 µM [2]: 66%
- inhibition of growth at 10 µM [3]: 44%
- GI50 [4]: 4.12 µM
- GI50 [5]: 5.83 µM
- GI50 [6]: 3.55 µM
- GI50 [7]: 6 µM
- GI50 [8]: 7.89 µM
- GI50 [9]: 7.09 µM
- GI50 [10]: 2.74 µM
- GI50 [11]: 4.3 µM
- GI50 [12]: inactive
- GI50 [13]: 43.3 µM
- GI50 ([14]; HCC 2998, 48 h): 17.1 µM
- GI50 [15]: inactive
- GI50 [16]: 4.48 µM
- GI50 [17]: 6.01 µM
- GI50 [18]: 3.7 µM
- GI50 [19]: 2.28 µM
- GI50 ([20]; SNB-19, 48 h): 7.08 µM
- GI50 [21]: 3.37 µM
- GI50 [22]: 4.36 µM
- GI50 [23]: 1.93 µM
- GI50 ([24]; SK-MEL-28, 48 h): 4.57 µM
- GI50 [25]: inactive
- GI50 [26]: 5.11 µM
- GI50 [27]: 5.64 µM
- GI50 [28]: 5.34 µM
- GI50 [29]: 8.42 µM
- GI50 [30]: 8.31 µM
- GI50 [31]: 4.6 µM
- GI50 [32]: 2.65 µM
- GI50 [33]: 6.42 µM
- GI50 [34]: 18.6 µM
- GI50 [35]: 4.37 µM
- GI50 [36]: 5.12 µM
- GI50 [37]: 4.11 µM
- GI50 [38]: 10.5 µM
- GI50 [39]: 3.95 µM
- GI50 [40]: 2.3 µM
- Activity [41]: 59.04%
- Activity [42]: 7.51%
- Activity [43]: 33.45%
